Calls of active or inactive are those of the source. No cut-off for these calls is given here.
Columns and labels:
[1] = target: Ephrin type-A receptor 2 (Homo sapiens) (UniProt P29317); assay: Inhibition of recombinant EPHA2 (unknown origin) assessed as residual activity at 1 uM relative to control
[2] = target: MAP/microtubule affinity-regulating kinase 3 (Homo sapiens) (UniProt P27448); assay: Inhibition of recombinant MARK3 (unknown origin) assessed as residual activity at 1 uM relative to control
[3] = target: Cyclin-dependent kinase 1 (Homo sapiens, UniProt P06493); assay: Inhibition of CDK1 (unknown origin)
Chain of Cyclin-dependent kinase 1 (P06493 whole entry): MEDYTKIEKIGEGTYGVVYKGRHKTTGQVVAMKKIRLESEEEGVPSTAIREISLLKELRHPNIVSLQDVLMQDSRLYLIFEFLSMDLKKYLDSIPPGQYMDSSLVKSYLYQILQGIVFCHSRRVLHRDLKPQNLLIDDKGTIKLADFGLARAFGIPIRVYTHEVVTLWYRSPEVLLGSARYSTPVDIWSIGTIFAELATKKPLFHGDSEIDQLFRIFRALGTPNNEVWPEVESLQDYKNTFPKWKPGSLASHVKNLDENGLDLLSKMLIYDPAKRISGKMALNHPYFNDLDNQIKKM

[4] = target: Proto-oncogene tyrosine-protein kinase Src (Homo sapiens) (UniProt P12931); assay: Inhibition of recombinant SRC (unknown origin) assessed as residual activity at 1 uM relative to control
[5] = tested on: MCF7; assay: Cytotoxicity against human MCF7 cells assessed as reduction in cell viability after 72 hrs by calcein AM staining based fluorescence assay; format: functional
Outline: (§1)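 Cells were grown in DMEM with 10% FBS, penicillin and streptomycin at 37 °C in 5% CO2. Three doses were tested in triplicate for 72 h.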

[6] = target: Ribosomal protein S6 kinase beta-1 (Homo sapiens) (UniProt P23443); assay: Inhibition of recombinant S6K1 (unknown origin) assessed as residual activity at 1 uM relative to control
Chain of Ribosomal protein S6 kinase beta-1 (Homo sapiens) (P23443 whole entry, looked up): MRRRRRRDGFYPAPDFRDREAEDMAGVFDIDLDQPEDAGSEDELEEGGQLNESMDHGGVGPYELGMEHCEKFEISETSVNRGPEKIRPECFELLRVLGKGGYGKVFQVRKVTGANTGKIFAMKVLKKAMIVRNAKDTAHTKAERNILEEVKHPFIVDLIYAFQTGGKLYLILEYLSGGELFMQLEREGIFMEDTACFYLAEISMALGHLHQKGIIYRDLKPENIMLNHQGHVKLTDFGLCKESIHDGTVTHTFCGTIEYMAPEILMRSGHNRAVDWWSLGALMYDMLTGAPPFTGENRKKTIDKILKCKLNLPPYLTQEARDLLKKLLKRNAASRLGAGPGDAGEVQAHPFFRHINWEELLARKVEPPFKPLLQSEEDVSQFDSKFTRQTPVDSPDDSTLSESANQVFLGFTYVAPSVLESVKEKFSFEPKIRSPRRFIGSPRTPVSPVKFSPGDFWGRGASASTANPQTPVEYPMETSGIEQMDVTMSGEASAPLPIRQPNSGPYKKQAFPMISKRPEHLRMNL

[7] = tested on: G-361; assay: Induction of apoptosis in human G361 cells assessed as caspase3 activation using Ac-DEVD-AMC as substrate at 5 times IC50 preincubated for 24 hrs followed by substrate addition measured after 3 hrs by fluorescence assay; format: functional, cell-based
[8] = target: AMP-activated protein kinase, AMPK (Homo sapiens) (UniProt P54646+O43741+P54619+Q9UGJ0+Q9Y478+Q13131+Q9UGI9); assay: Inhibition of recombinant human AMPK assessed as residual activity at 1 uM relative to control; format: protein-complex assay
[9] = target: Serine/threonine-protein kinase pim-1 (Homo sapiens) (UniProt P11309); assay: Inhibition of recombinant PIM1 (unknown origin) assessed as residual activity at 1 uM relative to control
[10] = tested on: HCT-116; assay: Induction of apoptosis in human HCT116 cells assessed as PARP1 cleavage incubated for 24 hrs by immunoblotting analysis; format: functional, cell-based
Outline: (§2)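 HCT-116 cells were treated with different doses for 24 h and harvested into Laemmli buffer. Proteins were separated by SDS-PAGE and blotted to nitrocellulose. Membranes were probed overnight with primary antibodies (anti-PARP F-2, anti-Mcl-1 S-19, anti-p53 DO-1), then with peroxidase secondaries. Bands were detected by ECL with a CCD camera, with tubulin as loading control.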

[11] = target: Receptor tyrosine-protein kinase erbB-4 (Homo sapiens) (UniProt Q15303); assay: Inhibition of recombinant HER4 (unknown origin) assessed as residual activity at 1 uM relative to control
[12] = tested on: G-361; assay: Induction of apoptosis in human G361 cells assessed as caspase7 activation using Ac-DEVD-AMC as substrate at 5 times IC50 preincubated for 24 hrs followed by substrate addition measured after 3 hrs by fluorescence assay; format: functional, cell-based
[13] = target: Calcium/calmodulin-dependent protein kinase type 1 (Homo sapiens) (UniProt Q14012); assay: Inhibition of recombinant CAMK1 (unknown origin) assessed as residual activity at 1 uM relative to control
[14] = target: Ribosomal protein S6 kinase alpha-1 (Homo sapiens) (UniProt Q15418); assay: Inhibition of recombinant RSK1 (unknown origin) assessed as residual activity at 1 uM relative to control
[15] = target: Casein kinase I isoform delta (Homo sapiens) (UniProt P48730); assay: Inhibition of recombinant CK1delta (unknown origin) assessed as residual activity at 1 uM relative to control
[16] = tested on: MCF7; assay: Cell cycle arrest in BrdU pulse-labelled human MCF7 cells assessed as decrease in cells at S phase at 8 to 250 nM after 24 hrs by propidium iodide staining based flow cytometry; format: functional
[17] = target: Dual specificity mitogen-activated protein kinase kinase 1 (Homo sapiens) (UniProt Q02750); assay: Inhibition of recombinant MKK1 (unknown origin) assessed as residual activity at 1 uM relative to control
[18] = target: Cyclin-dependent kinase 2 (Homo sapiens) (UniProt P24941); assay: Inhibition of CDK2 in human G361 cells assessed as reduction in phosphorylation of RNA polymerase 2 at C-terminus at 1 uM incubated for 0.5 to 24 hrs by immunoblotting analysis; format: cell-based; conditions: G-361
Outline: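 Treated G361 cells were lysed in Laemmli buffer, run on SDS-PAGE and blotted to nitrocellulose. Blots were probed overnight with antibodies to RNA polymerase II phosphorylated at S5 and S2, and to total RNA polymerase II (ARNA-3). Peroxidase secondaries were then applied and signal was detected by ECL with a CCD camera.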

[19] = target: Tyrosine-protein kinase JAK2 (Homo sapiens) (UniProt O60674); assay: Inhibition of recombinant JAK2 (unknown origin) assessed as residual activity at 1 uM relative to control
Chain of Tyrosine-protein kinase JAK2 (Homo sapiens) (O60674 whole entry): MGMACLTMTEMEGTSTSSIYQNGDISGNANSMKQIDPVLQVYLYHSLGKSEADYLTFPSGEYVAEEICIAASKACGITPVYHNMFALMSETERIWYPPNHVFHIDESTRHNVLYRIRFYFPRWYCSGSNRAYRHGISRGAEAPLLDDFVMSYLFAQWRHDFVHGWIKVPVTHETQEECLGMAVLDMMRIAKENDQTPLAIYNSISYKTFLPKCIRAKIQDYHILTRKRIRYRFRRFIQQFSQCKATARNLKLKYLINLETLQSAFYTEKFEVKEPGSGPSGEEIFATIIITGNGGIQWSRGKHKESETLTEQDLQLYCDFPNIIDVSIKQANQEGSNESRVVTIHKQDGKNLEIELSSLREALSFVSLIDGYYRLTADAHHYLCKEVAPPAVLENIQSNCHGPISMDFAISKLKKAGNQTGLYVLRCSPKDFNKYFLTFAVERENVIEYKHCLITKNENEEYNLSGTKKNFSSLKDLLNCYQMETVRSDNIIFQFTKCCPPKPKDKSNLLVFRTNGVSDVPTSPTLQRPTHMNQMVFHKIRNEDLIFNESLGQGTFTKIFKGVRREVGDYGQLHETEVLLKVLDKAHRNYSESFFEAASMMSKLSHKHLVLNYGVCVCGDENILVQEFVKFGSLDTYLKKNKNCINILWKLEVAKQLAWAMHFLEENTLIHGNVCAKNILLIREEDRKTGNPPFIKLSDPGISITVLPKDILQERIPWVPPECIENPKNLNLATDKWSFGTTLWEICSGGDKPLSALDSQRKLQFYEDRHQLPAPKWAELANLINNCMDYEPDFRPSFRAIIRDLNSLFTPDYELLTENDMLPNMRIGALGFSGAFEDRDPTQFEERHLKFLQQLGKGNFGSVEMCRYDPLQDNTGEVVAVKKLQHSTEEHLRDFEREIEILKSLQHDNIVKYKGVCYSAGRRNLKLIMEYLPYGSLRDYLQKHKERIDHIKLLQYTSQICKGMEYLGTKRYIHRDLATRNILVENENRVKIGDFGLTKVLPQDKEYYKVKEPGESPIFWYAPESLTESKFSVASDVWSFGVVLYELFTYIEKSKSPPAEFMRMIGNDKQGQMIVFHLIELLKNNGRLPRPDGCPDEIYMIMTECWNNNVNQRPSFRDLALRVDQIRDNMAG

[20] = target: Mitogen-activated protein kinase kinase kinase 7 (Homo sapiens) (UniProt O43318); assay: Inhibition of recombinant TAK1 (unknown origin) assessed as residual activity at 1 uM relative to control
[21] = target: 3-phosphoinositide-dependent protein kinase 1 (Homo sapiens) (UniProt O15530); assay: Inhibition of recombinant PDK1 (unknown origin) assessed as residual activity at 1 uM relative to control
Chain of 3-phosphoinositide-dependent protein kinase 1 (Homo sapiens) (O15530 whole entry): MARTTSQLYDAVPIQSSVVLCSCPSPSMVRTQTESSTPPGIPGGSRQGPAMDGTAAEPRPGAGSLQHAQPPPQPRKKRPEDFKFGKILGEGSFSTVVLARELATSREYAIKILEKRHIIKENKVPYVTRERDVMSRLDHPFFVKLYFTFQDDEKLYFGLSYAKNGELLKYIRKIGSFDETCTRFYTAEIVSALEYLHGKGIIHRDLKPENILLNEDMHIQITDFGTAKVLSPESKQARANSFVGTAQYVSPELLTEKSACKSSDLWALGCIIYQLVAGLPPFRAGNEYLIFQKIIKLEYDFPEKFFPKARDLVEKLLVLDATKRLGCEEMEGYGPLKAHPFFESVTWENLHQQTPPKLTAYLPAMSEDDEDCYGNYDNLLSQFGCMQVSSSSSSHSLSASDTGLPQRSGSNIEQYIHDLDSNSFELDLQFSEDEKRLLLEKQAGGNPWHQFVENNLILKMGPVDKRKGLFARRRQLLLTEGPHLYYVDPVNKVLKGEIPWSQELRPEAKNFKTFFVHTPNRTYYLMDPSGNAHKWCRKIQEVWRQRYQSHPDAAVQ

[22] = target: Tyrosine-protein kinase Lck (Homo sapiens) (UniProt P06239); assay: Inhibition of recombinant LCK (unknown origin) assessed as residual activity at 1 uM relative to control
Chain of Tyrosine-protein kinase Lck (Homo sapiens) (P06239 2-509 limits assumed): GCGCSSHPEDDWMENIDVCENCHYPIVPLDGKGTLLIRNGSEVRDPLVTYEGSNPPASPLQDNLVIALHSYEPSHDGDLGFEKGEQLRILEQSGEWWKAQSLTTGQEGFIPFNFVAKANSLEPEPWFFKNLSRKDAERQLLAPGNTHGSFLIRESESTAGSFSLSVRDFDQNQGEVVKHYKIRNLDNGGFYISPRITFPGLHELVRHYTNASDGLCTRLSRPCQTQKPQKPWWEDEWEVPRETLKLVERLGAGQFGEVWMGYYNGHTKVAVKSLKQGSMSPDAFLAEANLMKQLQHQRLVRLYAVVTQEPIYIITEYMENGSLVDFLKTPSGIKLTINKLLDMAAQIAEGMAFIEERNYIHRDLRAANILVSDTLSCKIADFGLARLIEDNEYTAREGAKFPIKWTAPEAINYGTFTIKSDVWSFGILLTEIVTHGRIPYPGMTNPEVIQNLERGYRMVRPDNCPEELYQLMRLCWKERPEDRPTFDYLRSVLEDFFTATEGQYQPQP

[23] = target: Tyrosine-protein kinase BTK (Homo sapiens) (UniProt Q06187); assay: Inhibition of recombinant BTK (unknown origin) assessed as residual activity at 1 uM relative to control
Chain of Tyrosine-protein kinase BTK (Homo sapiens) (Q06187 whole entry): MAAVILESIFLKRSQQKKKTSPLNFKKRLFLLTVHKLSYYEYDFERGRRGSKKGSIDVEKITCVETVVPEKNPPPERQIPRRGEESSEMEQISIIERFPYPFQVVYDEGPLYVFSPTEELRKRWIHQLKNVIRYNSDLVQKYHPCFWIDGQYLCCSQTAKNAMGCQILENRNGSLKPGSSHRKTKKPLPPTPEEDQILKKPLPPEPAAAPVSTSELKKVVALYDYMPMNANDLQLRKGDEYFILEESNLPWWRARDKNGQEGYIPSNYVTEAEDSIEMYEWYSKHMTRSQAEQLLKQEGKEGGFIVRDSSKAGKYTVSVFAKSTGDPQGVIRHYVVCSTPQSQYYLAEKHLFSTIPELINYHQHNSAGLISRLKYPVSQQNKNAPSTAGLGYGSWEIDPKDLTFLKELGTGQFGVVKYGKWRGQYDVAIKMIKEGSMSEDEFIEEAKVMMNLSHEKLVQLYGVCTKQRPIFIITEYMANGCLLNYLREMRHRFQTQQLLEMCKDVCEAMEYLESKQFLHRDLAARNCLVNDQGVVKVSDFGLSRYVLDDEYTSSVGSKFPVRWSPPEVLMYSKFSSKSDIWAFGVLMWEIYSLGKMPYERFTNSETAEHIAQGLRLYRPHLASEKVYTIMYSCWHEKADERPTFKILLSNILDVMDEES

[24] = target: Receptor-interacting serine/threonine-protein kinase 2 (Homo sapiens) (UniProt O43353); assay: Inhibition of recombinant RIPK2 (unknown origin) assessed as residual activity at 1 uM relative to control
[25] = target: Mitogen-activated protein kinase 8 (Homo sapiens) (UniProt P45983); assay: Inhibition of recombinant JNK1 (unknown origin) assessed as residual activity at 1 uM relative to control
Chain of Mitogen-activated protein kinase 8 (Homo sapiens) (P45983 whole entry): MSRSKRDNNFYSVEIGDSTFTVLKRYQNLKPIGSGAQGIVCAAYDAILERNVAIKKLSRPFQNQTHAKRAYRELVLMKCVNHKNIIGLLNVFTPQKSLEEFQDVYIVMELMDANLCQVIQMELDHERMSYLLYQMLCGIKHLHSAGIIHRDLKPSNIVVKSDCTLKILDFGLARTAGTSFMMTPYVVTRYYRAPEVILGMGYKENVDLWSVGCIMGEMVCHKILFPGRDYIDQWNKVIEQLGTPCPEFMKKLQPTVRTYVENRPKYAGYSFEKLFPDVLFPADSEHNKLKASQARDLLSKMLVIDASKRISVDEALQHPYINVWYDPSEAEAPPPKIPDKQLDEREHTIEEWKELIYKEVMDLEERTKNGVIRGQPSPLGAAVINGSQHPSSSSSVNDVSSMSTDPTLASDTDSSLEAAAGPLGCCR

[26] = target: Mitogen-activated protein kinase kinase kinase 11 (Homo sapiens) (UniProt Q16584); assay: Inhibition of recombinant MLK3 (unknown origin) assessed as residual activity at 1 uM relative to control
[27] = tested on: K562; assay: Cytotoxicity against human K562 cells assessed as reduction in cell viability after 72 hrs by calcein AM staining based fluorescence assay; format: functional; conditions: K562, 72 h; outline: as §1
[28] = target: Rho-associated protein kinase 2 (Homo sapiens) (UniProt O75116); assay: Inhibition of recombinant ROCK2 (unknown origin) assessed as residual activity at 1 uM relative to control
[29] = tested on: HCT-116; assay: Induction of apoptosis in human HCT116 cells assessed as increase in p53 expression at 250 to 500 nM incubated for 24 hrs by immunoblotting analysis; format: functional, cell-based; outline: as §2
[30] = tested on: HCT-116; assay: Induction of apoptosis in human HCT116 cells assessed as caspase3 activation using Ac-DEVD-AMC as substrate preincubated for 24 hrs followed by substrate addition measured after 3 hrs by fluorescence assay; format: functional, cell-based
[31] = target: Dual specificity protein kinase TTK (Homo sapiens) (UniProt P33981); assay: Inhibition of recombinant TTK (unknown origin) assessed as residual activity at 1 uM relative to control
Chain of Dual specificity protein kinase TTK (Homo sapiens) (P33981 whole entry): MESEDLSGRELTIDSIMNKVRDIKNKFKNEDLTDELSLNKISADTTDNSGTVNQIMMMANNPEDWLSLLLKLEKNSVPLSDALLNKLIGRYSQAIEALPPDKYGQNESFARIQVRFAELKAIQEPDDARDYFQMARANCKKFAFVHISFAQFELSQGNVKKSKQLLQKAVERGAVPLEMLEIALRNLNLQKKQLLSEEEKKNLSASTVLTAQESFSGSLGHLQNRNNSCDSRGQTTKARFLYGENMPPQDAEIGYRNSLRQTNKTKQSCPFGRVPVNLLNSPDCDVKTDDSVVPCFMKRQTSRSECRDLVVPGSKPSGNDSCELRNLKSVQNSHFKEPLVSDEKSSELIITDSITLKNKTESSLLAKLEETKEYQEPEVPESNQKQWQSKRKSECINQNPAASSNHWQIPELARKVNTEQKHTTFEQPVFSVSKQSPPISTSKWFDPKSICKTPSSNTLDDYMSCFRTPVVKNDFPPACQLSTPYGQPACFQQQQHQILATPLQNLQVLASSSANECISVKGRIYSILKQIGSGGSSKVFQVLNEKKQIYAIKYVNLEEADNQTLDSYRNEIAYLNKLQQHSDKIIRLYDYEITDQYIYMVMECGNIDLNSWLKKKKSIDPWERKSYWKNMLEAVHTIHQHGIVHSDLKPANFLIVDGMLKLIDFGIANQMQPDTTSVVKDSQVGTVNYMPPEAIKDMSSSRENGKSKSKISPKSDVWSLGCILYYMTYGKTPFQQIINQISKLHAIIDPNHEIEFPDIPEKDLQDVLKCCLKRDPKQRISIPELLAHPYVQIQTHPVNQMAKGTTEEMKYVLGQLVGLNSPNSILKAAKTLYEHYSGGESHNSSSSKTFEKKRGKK

Activity [1]: 92%
Activity [2]: > 100%
IC50 [3]: 777 nM
Activity [4]: 88%
Activity [6]: > 100%
Activity [8]: 68%
Activity [9]: > 100%
Activity [11]: > 100%
Activity [13]: 77%
Activity [14]: 77%
Activity [15]: 67%
Activity [17]: 87%
inhibition [18]: Active
Activity [19]: > 100%
Activity [20]: > 100%
Activity [21]: > 100%
Activity [22]: > 100%
Activity [23]: > 100%
Activity [24]: > 100%
Activity [25]: 93%
Activity [26]: 98%
Activity [28]: > 100%
Activity [31]: 79%
SMILES: CC(O)CNc1nc(NCc2ccc(-c3ccccn3)cc2)c2[nH]nc(C(C)C)c2n1 (configuration not stated)
Activity [5]: Dose-dependent effect
IC50 ([5]; MCF7, 72 h): 27 nM
Activity [7]: Active
Activity [10]: Dose-dependent effect
Activity [12]: Active
Activity [16]: Active
IC50 [27]: 57 nM
Activity [29]: Active
Activity [30]: Dose-dependent effect
